Results reported in ChEMBL document CHEMBL3596178, “Synthesis and biological evaluation of curcumin derivatives containing NSAIDs for their anti-inflammatory activity” (Bioorg Med Chem Lett, 2015).
Active and inactive are the calls of the source. The rule behind the calls is not given here.

Assays:
[1] = tested on: RAW264.7; assay: Inhibition of TPA-induced cell proliferation of mouse RAW264.7 cells; assay type: functional, cell-based
In short: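 RAW 264.7 macrophages; proliferation measured by MTT assay. IC50 reported as mean±SD of three independent experiments.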

[2] = tested on: Mus musculus; assay: Anti-inflammatory activity in BALB/c mouse assessed as reduction in TPA-induced ear edema by measuring weight of ear punches at 0.75 uM applied topically 6 mins before to TPA treatment; assay type: functional
In short: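 Female BALB/c mice; TPA applied topically to ears, test agents applied topically 6 min before TPA. Edema read as weight of 6 mm diameter ear punch biopsies. Screening concentration 0.75 µM.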

[3] = tested on: Mus musculus; assay: Anti-inflammatory activity in BALB/c mouse model of TPA-induced ear edema assessed as reduction in inflammatory cells infiltration at 0.75 uM applied topically 6 mins before to TPA treatment by H and E staining method; assay type: functional, organism-based
In short: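 Female BALB/c mouse ears pretreated topically with agents or acetone (control), then TPA applied topically. Ear sections stained with H&E and assessed histologically for epidermal hyperkeratosis, stratum corneum thickening and inflammatory cell infiltration.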

[4] = tested on: Mus musculus; assay: Anti-inflammatory activity in BALB/c mouse model of TPA-induced ear edema assessed as reduction in TNFalpha levels at 0.75 uM applied topically 6 mins before to TPA treatment by immunohistochemistry; assay type: functional, organism-based
[5] = tested on: Mus musculus; assay: Anti-inflammatory activity in BALB/c mouse model of TPA-induced ear edema assessed as reduction in phosphorylated p65 level at 0.75 uM applied topically 6 mins before to TPA treatment by immunohistochemistry; assay type: functional, organism-based
In short: (§1)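 TPA-induced ear edema in BALB/c mice, agents applied topically before TPA. Ear tissue examined immunohistochemically with a nonphosphorylated p65 antibody and an anti-phospho-Ser536 p65 antibody.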

[6] = tested on: Mus musculus; assay: Anti-inflammatory activity in BALB/c mouse model of TPA-induced ear edema assessed as reduction in IKK activity level at 0.75 uM applied topically 6 mins before to TPA treatment by immunohistochemistry; assay type: functional, organism-based
[7] = tested on: Mus musculus; assay: Anti-inflammatory activity in BALB/c mouse model of TPA-induced ear edema assessed as reduction in Ikappa-Balpha phosphorylation level at 0.75 uM applied topically 6 mins before to TPA treatment by immunohistochemistry; assay type: functional, organism-based
In short: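 TPA-induced ear edema in BALB/c mice, agents applied topically before TPA. Ear tissue examined immunohistochemically with an anti-phospho-Ser36 IκBα antibody and a nonphosphorylated IκB antibody.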

[8] = tested on: Mus musculus; assay: Anti-inflammatory activity in BALB/c mouse model of TPA-induced ear edema assessed as reduction in IL-1beta levels at 0.75 uM applied topically 6 mins before to TPA treatment by immunohistochemistry; assay type: functional, organism-based
[9] = tested on: Mus musculus; assay: Anti-inflammatory activity in BALB/c mouse model of TPA-induced ear edema assessed as reduction in IL-6 levels at 0.75 uM applied topically 6 mins before to TPA treatment by immunohistochemistry; assay type: functional, organism-based
[10] = tested on: Mus musculus; assay: Anti-inflammatory activity in BALB/c mouse model of TPA-induced ear edema assessed as reduction in p65 nuclear translocation at 0.75 uM applied topically 6 mins before to TPA treatment by immunohistochemistry; assay type: functional, organism-based; in short: as §1

Structure (SMILES) | IC50 [1] | inhibition (INH) [2] | further results
COc1cc(/C=C/C(=O)CC(=O)/C=C/c2ccc(OC(=O)c3ccccc3OC(=O)c3ccccc3O)c(OC)c2)ccc1O | > 30 µM | 10% | 
O=C(O)c1ccccc1O |  |  | inhibition [3]: Active
COc1cc(/C=C/C(=O)CC(=O)/C=C/c2ccc(OC(=O)Cc3ccccc3Nc3c(Cl)cccc3Cl)c(OC)c2)ccc1OC(=O)Cc1ccccc1Nc1c(Cl)cccc1Cl | > 30 µM | 10% | 
COc1ccc2c(c1)c(CC(=O)Oc1ccc(/C=C/C(=O)CC(=O)/C=C/c3ccc(OC(=O)Cc4c(C)n(C(=O)c5ccc(Cl)cc5)c5ccc(OC)cc45)c(OC)c3)cc1OC)c(C)n2C(=O)c1ccc(Cl)cc1 | > 30 µM | 10% | 
COc1cc(/C=C/C(=O)CC(=O)/C=C/c2ccc(O)c(OC)c2)ccc1O [CURCUMIN] | 22.9 µM |  | 
COc1ccc2cc([C@@H](C)C(=O)Oc3ccc(/C=C/C(=O)CC(=O)/C=C/c4ccc(OC(=O)[C@H](C)c5ccc6cc(OC)ccc6c5)c(OC)c4)cc3OC)ccc2c1 | > 30 µM | 10% | 
COc1cc(/C=C/C(=O)CC(=O)/C=C/c2ccc(OC(=O)C(C)c3cccc(C(=O)c4ccccc4)c3)c(OC)c2)ccc1OC(=O)C(C)c1cccc(C(=O)c2ccccc2)c1 (stereo unspecified) | > 30 µM | 10% | 
COc1cc(/C=C/C(=O)CC(=O)/C=C/c2ccc(OC(=O)c3cc(-c4ccc(F)cc4F)ccc3O)c(OC)c2)ccc1OC(=O)c1cc(-c2ccc(F)cc2F)ccc1O | > 30 µM | 85% | 
COc1cc(/C=C/C(=O)CC(=O)/C=C/c2ccc(OC(=O)c3ccccc3OC(C)=O)c(OC)c2)ccc1OC(=O)c1ccccc1OC(C)=O | > 30 µM | 87.8% | 
CCc1cccc2c3c([nH]c12)C(CC)(CC(=O)Oc1ccc(/C=C/C(=O)CC(=O)/C=C/c2ccc(OC(=O)CC4(CC)OCCc5c4[nH]c4c(CC)cccc54)c(OC)c2)cc1OC)OCC3 (stereo unspecified) | > 30 µM |  | 
COc1cc(/C=C/C(=O)CC(=O)/C=C/c2ccc(OC(=O)c3ccccc3Nc3cccc(Cl)c3C)c(OC)c2)ccc1OC(=O)c1ccccc1Nc1cccc(Cl)c1C | 28 µM | 10% | 
COc1cc(/C=C/C(=O)CC(=O)/C=C/c2ccc(OC(=O)c3ccccc3Nc3cccc(C)c3C)c(OC)c2)ccc1O | 28 µM | 78% | 
COc1cc(/C=C/C(=O)CC(=O)/C=C/c2ccc(OC(=O)c3ccccc3Nc3cccc(Cl)c3C)c(OC)c2)ccc1O | 9.2 µM | 85% | 
COc1cc(/C=C/C(=O)CC(=O)/C=C/c2ccc(OC(=O)CCc3nc(-c4ccccc4)c(-c4ccccc4)o3)c(OC)c2)ccc1OC(=O)CCc1nc(-c2ccccc2)c(-c2ccccc2)o1 | > 30 µM | 10% | 
COc1cc(/C=C/C(=O)CC(=O)/C=C/c2ccc(OC(=O)c3ccccc3O)c(OC)c2)ccc1OC(=O)c1ccccc1O | 6.11 µM | 38.5% | 
CCc1cccc2c3c([nH]c12)C(CC)(CC(=O)Oc1ccc(/C=C/C(=O)CC(=O)/C=C/c2ccc(O)c(OC)c2)cc1OC)OCC3 (stereo unspecified) | 25.3 µM | 10% | 
COc1cc(/C=C/C(=O)CC(=O)/C=C/c2ccc(OC(=O)C(C)c3ccc(CC(C)C)cc3)c(OC)c2)ccc1OC(=O)C(C)c1ccc(CC(C)C)cc1 (stereo unspecified) | 7.36 µM |  | 
COc1cc(/C=C/C(=O)CC(=O)/C=C/c2ccc(OC(=O)C(C)c3ccc(CC(C)C)cc3)c(OC)c2)ccc1O (stereo unspecified) | > 30 µM | 91.8% | 
COc1ccc2cc(C(C)C(=O)Oc3ccc(/C=C/C(=O)CC(=O)/C=C/c4ccc(O)c(OC)c4)cc3OC)ccc2c1 (single isomer, unassigned) | 18.7 µM | 87.8% | 
COc1cc(/C=C/C(=O)CC(=O)/C=C/c2ccc(OC(=O)CCc3nc(-c4ccccc4)c(-c4ccccc4)o3)c(OC)c2)ccc1O | 19.3 µM | 75% | 
COc1cc(/C=C/C(=O)CC(=O)/C=C/c2ccc(OC(=O)c3ccccc3Nc3cccc(C(F)(F)F)c3)c(OC)c2)ccc1O | 5.54 µM | 90% | 
COc1cc(/C=C/C(=O)CC(=O)/C=C/c2ccc(OC(=O)c3ccccc3Nc3cccc(C(F)(F)F)c3)c(OC)c2)ccc1OC(=O)c1ccccc1Nc1cccc(C(F)(F)F)c1 | 12.9 µM | 10% | 
COc1cc(/C=C/C(=O)CC(=O)/C=C/c2ccc(OC(=O)c3ccccc3OC(=O)c3ccccc3O)c(OC)c2)ccc1OC(=O)c1ccccc1OC(=O)c1ccccc1O | > 30 µM | 93.3% | inhibition [4]: Active; inhibition [5]: Active; inhibition [6]: Active; inhibition [7]: Active; inhibition [3]: Active
COc1cc(/C=C/C(=O)CC(=O)/C=C/c2ccc(OC(=O)c3cc(-c4ccc(F)cc4F)ccc3O)c(OC)c2)ccc1O | 12.9 µM | 10% | 
COc1cc(/C=C/C(=O)CC(=O)/C=C/c2ccc(OC(=O)c3ccccc3O)c(OC)c2)ccc1O | > 30 µM | 91.8% | inhibition [8]: Active; inhibition [9]: Active; inhibition [10]: Active; inhibition [6]: Active; inhibition [7]: Active; inhibition [3]: Active
COc1cc(/C=C/C(=O)CC(=O)/C=C/c2ccc(OC(=O)c3ccccc3OC(C)=O)c(OC)c2)ccc1O | > 30 µM | 10% | 
COc1cc(/C=C/C(=O)CC(=O)/C=C/c2ccc(OC(=O)C(C)c3cccc(C(=O)c4ccccc4)c3)c(OC)c2)ccc1O (stereo unspecified) | 8.98 µM | 68.8% | 
COc1cc(/C=C/C(=O)CC(=O)/C=C/c2ccc(OC(=O)c3ccccc3Nc3cccc(C)c3C)c(OC)c2)ccc1OC(=O)c1ccccc1Nc1cccc(C)c1C | > 30 µM | 10% | 
COc1cc(/C=C/C(=O)CC(=O)/C=C/c2ccc(OC(=O)Cc3ccccc3Nc3c(Cl)cccc3Cl)c(OC)c2)ccc1O | > 30 µM | 10% | 
O=C(Oc1ccccc1C(=O)O)c1ccccc1O |  |  | inhibition [3]: Active
